Laboratory results taken from ChEMBL document CHEMBL5104118, “Structure-activity relationships of hydrophobic alkyl acrylamides as tissue transglutaminase inhibitors” (RSC Med Chem, 2022).
Calls of active or inactive are those of the source. The calls are words filed in the database; no cut-off is given here.

Key:
[1] = target: T1, Protein-glutamine gamma-glutamyltransferase (Homo sapiens) (UniProt P21980); experiment: Inhibition of recombinant human TG2 expressed in Escherichia coli assessed as Kinact/Ki ratio using Cbz-Glu(gamma-p-nitrophenyl ester)Gly (AL5) as substrate by colorimetric assay
T1 sequence (whole entry): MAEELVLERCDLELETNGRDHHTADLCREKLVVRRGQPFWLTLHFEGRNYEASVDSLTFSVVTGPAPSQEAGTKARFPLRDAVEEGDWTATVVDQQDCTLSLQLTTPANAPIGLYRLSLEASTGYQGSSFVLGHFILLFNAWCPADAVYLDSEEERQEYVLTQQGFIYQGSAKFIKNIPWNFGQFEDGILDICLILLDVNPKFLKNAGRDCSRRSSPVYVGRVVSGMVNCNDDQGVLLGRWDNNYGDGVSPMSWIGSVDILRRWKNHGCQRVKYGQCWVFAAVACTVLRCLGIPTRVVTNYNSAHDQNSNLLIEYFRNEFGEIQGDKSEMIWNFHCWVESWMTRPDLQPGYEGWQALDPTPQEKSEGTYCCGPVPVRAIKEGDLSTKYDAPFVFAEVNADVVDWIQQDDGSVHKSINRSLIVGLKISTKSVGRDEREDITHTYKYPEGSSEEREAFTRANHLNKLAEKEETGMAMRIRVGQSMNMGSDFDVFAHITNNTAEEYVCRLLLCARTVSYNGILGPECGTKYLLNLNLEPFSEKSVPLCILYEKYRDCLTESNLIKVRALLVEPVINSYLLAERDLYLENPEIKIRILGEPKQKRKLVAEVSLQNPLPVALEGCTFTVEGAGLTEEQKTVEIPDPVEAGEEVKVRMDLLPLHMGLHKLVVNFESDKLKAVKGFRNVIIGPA
Outline: (§1)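 Kitz–Wilson conditions, triplicate, 25 °C: 50 mM MOPS pH 6.9, 7.5 mM CaCl2, 100 μM AL5, inhibitor 0.5–900 μM (varies by inhibitor), DMSO ≤5% v/v final; started with 5 mU/mL TG2; p-nitrophenolate read at 405 nm for 20 min. Mono-exponential fits give kobs; kobs vs [I] fitted to saturation model with α = 1+[S]/KM (KM 10 μM), giving kinact and KI; double reciprocal if unsaturated.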

[2] = target: T1, Protein-glutamine gamma-glutamyltransferase (Homo sapiens); experiment: Inhibition of recombinant human TG2 expressed in Escherichia coli assessed as Kinact using Cbz-Glu(gamma-p-nitrophenyl ester)Gly (AL5) as substrate by colorimetric assay; outline: as §1
[3] = target: T2, Protein-glutamine gamma-glutamyltransferase (Homo sapiens, UniProt P21980); experiment: Inhibition of recombinant human TG2 expressed in Escherichia coli assessed as inhibition constant using Cbz-Glu(gamma-p-nitrophenyl ester)Gly (AL5) as substrate by colorimetric assay; outline: as §1
T2 sequence (P21980 whole entry): T1 sequence (whole entry)

[4] = target: T1, Protein-glutamine gamma-glutamyltransferase (Homo sapiens); experiment: Inhibition of GTP binding to recombinant human TG2 expressed in Escherichia coli incubated for 30 mins by GTP-gamma-S BODIPY assay

| Ratio [1] | Kinact [2] [min⁻¹] | Ki [3] [µM] | inhibition [4] | SMILES |
| --- | --- | --- | --- | --- |
| 9.5 10^3/M/min | 0.36 | 38 |  | C=CC(=O)NCCCCCC(=O)N1CCN(C(=O)C23CC4CC(CC(C4)C2)C3)CC1 |
| 108 10^3/M/min | 0.7 | 6.51 | Active | C=CC(=O)NCC(=O)N1CCN(S(=O)(=O)c2cccc3ccccc23)CC1 |
| 27.5 10^3/M/min | 0.69 | 25 | Active | C=CC(=O)NCC(=O)N1CCN(C(=O)c2cccc3ccccc23)CC1 |
| 1510 10^3/M/min | 2.25 | 1.49 | Active | C=CC(=O)NCC(=O)N1CCN(S(=O)(=O)c2cccc3c(N(C)C)cccc23)CC1 |
| 3.3 10^3/M/min | 0.45 | 134 |  | C=CC(=O)NCCCC(=O)N1CCN(C(=O)c2cccc3ccccc23)CC1 |
| 3.9 10^3/M/min | 0.25 | 64.5 |  | C=CC(=O)NCCC(=O)N1CCN(S(=O)(=O)c2cccc3c(N(C)C)cccc23)CC1 |
| 4.2 10^3/M/min | 0.46 | 109 |  | C=CC(=O)NCCCCCC(=O)N1CCN(C(=O)c2cccc3ccccc23)CC1 |
| 13.1 10^3/M/min | 0.55 | 42 |  | C=CC(=O)NCCCCC(=O)N1CCN(S(=O)(=O)c2cccc3c(N(C)C)cccc23)CC1 |
| 8.6 10^3/M/min | 0.23 | 27.4 |  | C=CC(=O)NCCCCCC(=O)N1CCN(S(=O)(=O)c2cccc3c(N(C)C)cccc23)CC1 |
| 2.4 10^3/M/min | 0.13 | 51.6 |  | C=CC(=O)NCCC(=O)N1CCN(C(=O)c2cccc3ccccc23)CC1 |
| 3.1 10^3/M/min | 0.44 | 142 |  | C=CC(=O)NCCCCC(=O)N1CCN(C(=O)c2cccc3ccccc23)CC1 |
| 412 10^3/M/min | 1.34 | 3.2 | Active | C=CC(=O)NCC(=O)N1CCN(C(=O)C23CC4CC(CC(C4)C2)C3)CC1 |
| 7.3 10^3/M/min | 0.54 | 74.2 |  | C=CC(=O)NCCCC(=O)N1CCN(S(=O)(=O)c2cccc3c(N(C)C)cccc23)CC1 |
| 41.9 10^3/M/min | 0.19 | 4.5 |  | C=CC(=O)NCCCCC(=O)N1CCN(C(=O)C23CC4CC(CC(C4)C2)C3)CC1 |
